Source: ChEMBL document CHEMBL3769316, “Discovery of novel heteroarylmethylcarbamodithioates as potent anticancer agents: Synthesis, structure-activity relationship analysis and biological evaluation” (Eur J Med Chem, 2016)
pIC50: −log10 of the molar value.

Tests used:
Type in all cases: functional, cell-based
[1] = Cytotoxicity against human HL60 cells after 72 hrs by alamar blue assay; conditions: HL-60, 72 h
Outline: (§1)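 Cells seeded and cultured overnight, then exposed to compound at varying concentrations for 72 h. Cells were then incubated 2-4 h in medium containing 10% Alamar blue, and fluorescence was read at ex 530/em 590 nm. Dose-response curves used at least five concentrations, and IC50 (50% growth inhibition) was taken from these curves. Culture was at 37 °C.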

[2] = Cytotoxicity against human Bel7402 cells after 72 hrs by alamar blue assay; conditions: Bel-7402, 72 h; outline: as §1
[3] = tested on: SK-BR-3; assay: Cytotoxicity against human SK-BR-3 cells after 72 hrs by alamar blue assay; conditions: SK-BR-3, 72 h; outline: as §1
[4] = tested on: MDA-MB-468; assay: Cytotoxicity against human MDA-MB-468 cells after 72 hrs by alamar blue assay; conditions: MDA-MB-468, 72 h; outline: as §1

Compound | pIC50 [1] | pIC50 [2] | pIC50 [3] | pIC50 [4]
N#CCCSC(=S)NCc1nnc(-c2ccccc2)o1 | 4.85 | 4.59 | – | –
S=C(NCc1cccnc1)SCCc1nnc(-c2cccnc2)o1 | – | 5.86 | 6.10 | 5.50
O=C(O)CCSC(=S)NCc1cccnc1 | – | 5.13 | 5.10 | 5.03
S=C(NCc1cccnc1)SCCc1nnc(-c2ccco2)o1 | – | 5.80 | 6.09 | 5.48
CCCCOC(=O)CCSC(=S)NCc1cccnc1 | – | 5.20 | 5.35 | 4.89
COc1ccc(-c2nnc(CCSC(=S)NCc3cccnc3)o2)cc1 | – | 5.81 | 5.53 | 5.28
FC(F)(F)c1ccc(-c2nnc(CCSC(=S)NCc3cccnc3)o2)cc1 | – | 5.91 | 5.62 | 5.26
S=C(NCc1cccnc1)SCCc1nc(-c2ccccc2)no1 | – | 5.55 | 5.89 | 5.00
O=[N+]([O-])c1ccc(-c2nnc(CCSC(=S)NCc3cccnc3)o2)cc1 | – | 5.74 | 5.81 | 5.34
S=C(NCc1cccnc1)SCCc1nnn[nH]1 | – | 4.24 | < 4.00 | < 4.00
NC(=O)CCSC(=S)NCc1cccnc1 | – | 5.48 | 5.94 | 5.33
N#CCCSC(=S)NCc1cncs1 | 3.96 | 3.53 | – | –
S=C(NCc1cccnc1)SCCc1nnc(-c2cnccn2)o1 | – | 5.84 | 5.89 | 5.77
CC1(C)OB(CCCSC(=S)NCc2cccnc2)OC1(C)C | – | 5.37 | 5.17 | 5.18
Cn1cccc1CNC(=S)SCCC#N | 3.55 | 3.64 | – | –
OCCSC(=S)NCc1cccnc1 | – | 5.44 | 5.88 | 5.18
S=C(NCc1cccnc1)SCCc1nnc(-c2cc3ccccc3s2)o1 | – | 5.16 | 5.27 | 5.17

Compound | pIC50 [1] | pIC50 [2] | pIC50 [3] | pIC50 [4]
CC(=O)CCSC(=S)NCc1cccnc1 | – | 5.46 | 5.95 | 5.37
Cc1cc(CNC(=S)SCCC#N)n(C)n1 | 5.38 | 5.37 | – | –
S=C(NCc1cccnc1)SCCc1nnc(-c2ccc3ncccc3c2)o1 | – | 5.75 | 6.07 | 5.77
S=C(NCc1cccnc1)SCCc1nnc(-c2ccc3ccccc3n2)o1 | – | 5.71 | 6.10 | 5.46
S=C(NCc1cccnc1)SCCc1nc2ccccc2s1 | – | 5.45 | 5.86 | 5.01
CCOP(=O)(CCSC(=S)NCc1cccnc1)OCC | – | 4.29 | 4.29 | 4.22
Fc1ccccc1-c1nnc(CCSC(=S)NCc2cccnc2)o1 | – | 5.26 | 5.33 | 5.47
S=C(NCc1cccnc1)SCCc1nc2ccccc2[nH]1 | – | 5.03 | 5.77 | 4.94
Cc1cc(-c2nnc(CCSC(=S)NCc3cccnc3)o2)no1 | – | 5.77 | 5.76 | 5.21
S=C(NCc1cccnc1)SCCc1nnc(-c2cccs2)o1 | – | 5.87 | 5.97 | 5.47
S=C(NCc1cccnc1)SCCc1nnc(-c2cc[nH]c2)o1 | – | 5.93 | 6.09 | 5.69
S=C(NCc1cccnc1)SCCc1nc2ccccc2o1 | – | 5.54 | 6.09 | 5.37
O=S(=O)(O)CCCSC(=S)NCc1cccnc1 | – | 5.18 | 5.17 | 4.96
S=C(NCc1cccnc1)SCCc1nnc(-c2ccsc2)o1 | – | 5.91 | 5.99 | 5.49
S=C(NCc1cccnc1)SCCc1nnc(-c2ccc(Cl)cc2)o1 | – | 5.90 | 6.07 | 5.70
S=C(NCc1cccnc1)SCCn1nc2ccccc2n1 | – | 5.58 | 6.01 | 4.94
O=C(CCSC(=S)NCc1cccnc1)NCc1ccccc1 | – | < 4.00 | < 4.00 | < 4.00
